Laboratory results: ChEMBL document CHEMBL1153905, “Functionalized 3-benzylidene-indolin-2-ones: inducers of NAD(P)H-quinone oxidoreductase 1 (NQO1) with antiproliferative activity” (Bioorg Med Chem, 2009)

Tests used:
[1] = tested on: HCT-116; assay: Cell cycle arrest in human HCT116 cells released from G1 block assessed as accumulation at sub G1 phase at 5 uM after 24 hrs by flow cytometry; type: functional
[2] = tested on: HCT-116; assay: Cell cycle arrest in human HCT116 cells released from G2 block assessed as accumulation at G2/M phase at 5 uM after 24 hrs by flow cytometry; type: functional
[3] = Antiproliferative activity against human CCL186 cells after 72 hrs by MTT assay; type: cell-based; details: CCL186, 72 h
Procedure, shortened: (§1)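 Cells seeded at 10,000 (MCF7), 4000 (HCT116) or 5000 (CCL186) per well and grown 24 h; MCF7 and CCL186 in EMEM with pyruvate, glutamine, 10% FBS; HCT116 in McCoy's 5A with 10% FBS. Compounds from DMSO stocks (≤1% DMSO final), 72 h exposure; MTT 0.5 mg/ml for 3 h, formazan in DMSO read at 590 nm. IC50 from sigmoidal survival curve, three separate occasions.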

[4] = Selectivity ratio of IC50 for human CCL186 cells to IC50 for human HCT116 cells; type: ADME, cell-based, HCT-116; details: CCL186 cells and HCT116 cells, read-out: Ratio IC50
Procedure, shortened: (§2)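 MTT assay. MCF7 and CCL186 cells were grown in EMEM/10% FBS, HCT116 in McCoy's 5A/10% FBS. Seeding was 10,000 (MCF7), 4000 (HCT116) and 5000 (CCL186) cells per well, 24 h. Compound exposure was 72 h, DMSO ≤1% final. MTT 0.5 mg/ml for 3 h, formazan dissolved in DMSO, A590. IC50 came from sigmoidal survival curves, with 3 separate occasions per concentration. Ratio = IC50 CCL186 / IC50 of the cancer line.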

[5] = tested on: HCT-116; assay: Cell cycle arrest in human HCT116 cells released from G1 block assessed as accumulation at G2/M phase at 5 uM after 24 hrs by flow cytometry; type: functional
[6] = tested on: HCT-116; assay: Cell cycle arrest in human HCT116 cells released from G2 block assessed as accumulation at S phase at 5 uM after 24 hrs by flow cytometry; type: functional
[7] = tested on: HCT-116; assay: Antiproliferative activity against human HCT116 cells after 72 hrs by MTT assay; type: functional, cell-based; details: HCT-116, 72 h; procedure, shortened: as §1
[8] = tested on: MCF7; assay: Antiproliferative activity against human MCF7 cells after 72 hrs by MTT assay; type: functional, cell-based; details: MCF7, 72 h; procedure, shortened: as §1
[9] = tested on: HCT-116; assay: Cell cycle arrest in human HCT116 cells released from G1 block assessed as accumulation at S phase at 5 uM after 24 hrs by flow cytometry; type: functional
[10] = tested on: HCT-116; assay: Cell cycle arrest in human HCT116 cells released from G1 block assessed as accumulation at G1 phase at 5 uM after 24 hrs by flow cytometry; type: functional
[11] = Cytotoxicity against mouse Hepa-1c1c7 cells after 48 hrs by MTT assay; type: cell-based; details: hepa-1c1c7, 48 h
Procedure, shortened: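 Murine hepatoma cells in α-MEM with 10% heat- and charcoal-treated fetal calf serum, passages 6–17; MTT read-out as for the cancer lines but with 48 h compound exposure. Highest concentration tested 25 µM. IC50 from survival-versus-concentration curve; mean and SD, n = 3.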

[12] = tested on: HCT-116; assay: Cell cycle arrest in human HCT116 cells released from G2 block assessed as accumulation at G1 phase at 5 uM after 24 hrs by flow cytometry; type: functional
[13] = tested on: HCT-116; assay: Cell cycle arrest in human HCT116 cells released from G2 block assessed as accumulation at sub G1 phase at 5 uM after 24 hrs by flow cytometry; type: functional
[14] = tested on: MCF7; assay: Selectivity ratio of IC50 for human CCL186 cells to IC50 for human MCF7 cells; procedure, shortened: as §2
[15] = target: T1, CYP1A1 (Mus musculus, UniProt P00184); assay: Induction of CYP1A1 activity in mouse Hepa-1c1c7 cells assessed as induction ratio at 0.5 uM after 48 hrs by EROD assay relative to control; type: ADME, cell-based
T1 sequence (P00184 whole entry): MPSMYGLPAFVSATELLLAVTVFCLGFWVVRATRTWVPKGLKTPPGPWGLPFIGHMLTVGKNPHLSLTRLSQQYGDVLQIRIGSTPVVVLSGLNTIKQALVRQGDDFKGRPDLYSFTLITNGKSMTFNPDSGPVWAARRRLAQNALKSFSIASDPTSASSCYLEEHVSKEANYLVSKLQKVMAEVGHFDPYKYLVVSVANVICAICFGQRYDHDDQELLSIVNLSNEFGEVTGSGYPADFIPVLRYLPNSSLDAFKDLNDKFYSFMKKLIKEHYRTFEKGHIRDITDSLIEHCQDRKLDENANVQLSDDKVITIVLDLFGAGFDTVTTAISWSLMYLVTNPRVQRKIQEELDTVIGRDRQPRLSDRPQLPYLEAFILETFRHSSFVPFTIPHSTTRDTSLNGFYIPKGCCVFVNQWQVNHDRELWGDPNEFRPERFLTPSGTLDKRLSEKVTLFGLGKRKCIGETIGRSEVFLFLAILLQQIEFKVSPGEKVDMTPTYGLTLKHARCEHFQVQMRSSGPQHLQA
Procedure, shortened: (§3)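 About 10,000 Hepa1c1c7 cells/well cultured 24 h, then compound (0.5% DMSO final) for 48 h, at roughly 4 × the concentration doubling NQO1 activity. After PBS wash, cells given 5 µM 7-ethoxyresorufin plus 2 mM salicylamide, 37 °C, 40 min; resorufin fluorescence ex 530/em 590 nm, corrected for compound fluorescence. Ratio = (treated − blank)/(DMSO control − blank); mean ± SD, n = 3.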

[16] = target: NAD(P)H dehydrogenase [quinone] 1 (Mus musculus) (UniProt Q64669); assay: Induction of NQO1 activity in mouse Hepa-1c1c7 cells assessed as induction ratio at 0.5 uM after 48 hrs by MTT assay relative to control; type: cell-based
Sequence of NAD(P)H dehydrogenase [quinone] 1 (Mus musculus) (Q64669 whole entry): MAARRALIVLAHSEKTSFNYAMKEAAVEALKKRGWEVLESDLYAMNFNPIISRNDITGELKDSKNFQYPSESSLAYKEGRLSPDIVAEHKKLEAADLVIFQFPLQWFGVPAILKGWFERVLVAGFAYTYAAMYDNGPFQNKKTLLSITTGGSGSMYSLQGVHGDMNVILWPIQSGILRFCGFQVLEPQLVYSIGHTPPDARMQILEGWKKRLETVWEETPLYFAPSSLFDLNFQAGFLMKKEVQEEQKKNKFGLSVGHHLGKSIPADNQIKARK
Procedure, shortened: (§4)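 Hepa1c1c7 cells, 10,000 per well, 24 h, were then treated 48 h (DMSO ≤0.5%). Digitonin/EDTA lysates were assayed for menadione-dependent MTT-formazan formation using a G6P/G6PDH NADPH-generating mix with FAD at pH 7.4. The reaction ran 5 min, was stopped with dicoumarol, and read at A590. Degree of induction = (A test − blank)/(A control − blank). Ratios were read off the induction–concentration plot at the EROD test concentration.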

[17] = tested on: HCT-116; assay: Cell cycle arrest in human HCT116 cells released from G2 block assessed as accumulation at G1 phase at 10 uM after 24 hrs by flow cytometry; type: functional
[18] = tested on: HCT-116; assay: Cell cycle arrest in human HCT116 cells released from G1 block assessed as accumulation at G2/M phase at 10 uM after 24 hrs by flow cytometry; type: functional
[19] = tested on: HCT-116; assay: Cell cycle arrest in human HCT116 cells released from G2 block assessed as accumulation at G2/M phase at 10 uM after 24 hrs by flow cytometry; type: functional
[20] = tested on: HCT-116; assay: Cell cycle arrest in human HCT116 cells released from G1 block assessed as accumulation at G1 phase at 10 uM after 24 hrs by flow cytometry; type: functional
[21] = tested on: HCT-116; assay: Cell cycle arrest in human HCT116 cells released from G1 block assessed as accumulation at sub G1 phase at 10 uM after 24 hrs by flow cytometry; type: functional
[22] = tested on: HCT-116; assay: Cell cycle arrest in human HCT116 cells released from G2 block assessed as accumulation at S phase at 10 uM after 24 hrs by flow cytometry; type: functional
[23] = tested on: HCT-116; assay: Cell cycle arrest in human HCT116 cells released from G1 block assessed as accumulation at S phase at 10 uM after 24 hrs by flow cytometry; type: functional
[24] = tested on: HCT-116; assay: Cell cycle arrest in human HCT116 cells released from G2 block assessed as accumulation at sub G1 phase at 10 uM after 24 hrs by flow cytometry; type: functional
[25] = target: T1, CYP1A1; assay: Induction of CYP1A1 activity in mouse Hepa-1c1c7 cells assessed as induction ratio at 0.05 uM after 48 hrs by EROD assay relative to control; type: ADME, cell-based; procedure, shortened: as §3
[26] = target: NAD(P)H dehydrogenase [quinone] 1 (Mus musculus) (UniProt Q64669); assay: Induction of NQO1 activity in mouse Hepa-1c1c7 cells assessed as induction ratio at 0.05 uM after 48 hrs by MTT assay relative to control; type: cell-based; procedure, shortened: as §4

| SMILES | Activity [1] [%] | Activity [2] [%] | IC50 [3] [µM] | selectivity ratio [4] | Activity [5] [%] | Activity [6] [%] | IC50 [7] [µM] | IC50 [8] [µM] | Activity [9] [%] | Activity [10] [%] | IC50 [11] [µM] | Activity [12] [%] | Activity [13] [%] | Ratio IC50 [14] | Activity [17] [%] | Activity [18] [%] | Activity [19] [%] | Activity [20] [%] | Activity [21] [%] | Activity [22] [%] | also measured |
| --- | --- | --- | --- | --- | --- | --- | --- | --- | --- | --- | --- | --- | --- | --- | --- | --- | --- | --- | --- | --- | --- |
| COc1ccc(/C=C2/C(=O)Nc3ccccc32)c(OC)c1 | 2.64 | 39.43 | 5.8 | 1.8 | 58.82 | 13.43 | 8.8 | 3.3 | 12.37 | 26.14 | 11.1 | 34.66 | 12.49 | 0.7 | – | – | – | – | – | – | – |
| COc1ccc2c(c1)NC(=O)/C2=C/c1cccc(C(F)(F)F)c1 | 4.39 | 31.58 | 5.4 | 1.4 | 59.16 | 17.96 | 1.9 | 3.8 | 19.12 | 17.5 | 2.6 | 30.55 | 20.69 | 2.8 | – | – | – | – | – | – | fold induction at 48 h, 0.5 µM [15]: 1.36; Ratio [16]: 4.22 |
| COc1cccc(OC)c1/C=C1/C(=O)Nc2ccccc21 | – | – | 17.8 | 2.9 | – | – | 4.8 | 6.2 | – | – | 13.9 | – | – | 3.7 | 32.97 | 59.63 | 44.99 | 20.86 | 3.52 | 12.42 | Activity [23]: 16%; Activity [24]: 9.51% |
| COc1ccc(OC)c(/C=C2/C(=O)Nc3ccccc32)c1 | – | – | 18.1 | 2.4 | – | – | 5.1 | 7.7 | – | – | > 25 | – | – | 3.5 | 39.33 | 46.51 | 34.26 | 24.24 | 2.64 | 16.68 | fold induction at 48 h, 0.05 µM [25]: 3.08; Ratio [26]: 3.32; Activity [23]: 26.68%; Activity [24]: 9.83% |
